Active and inactive are the calls of the source.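 How the source made its calls: active means signal drop whose fitted AC50 is at most twice the top valid dose for that sample; inconclusive means flat fit with a moderate drop, or a poor fit; inactive means the rest.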
Legend:
[1] = DiI-HDL uptake in parental ldlA7 CHO cells, dose response, counter-screen for SR-BI HDL uptake inhibitor project, cell-based, fluorescence, dry powder (AID 588825); settings: CHO ldlA7 parental cells, DiI-HDL uptake fluorescence, 3 h
Method in brief: (§1)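 System: parental CHO ldlA7 cells lacking LDL receptor, no mSR-BI overexpression; medium: HEPES-buffered Ham's F12 containing fatty-acid-free BSA; dosing: compounds delivered into wells by pin transfer; times: overnight cell attachment, then 3 h compound plus DiI-HDL exposure at 37 °C; signal: bottom-read fluorescence, 550 nm ex, 595 nm em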

[2] = system: CHO ldlA7 parental cells, DiI-HDL uptake fluorescence, 3 h; assay: as above
Method in brief: as §1

Row | SMILES | activity change, negative = inhibition ([1]; at 35 µM (top of the series)) | also measured
1 | CCNC(=O)N1CCc2cc(-c3csc(NC(=O)c4cc(OC)cc(OC)c4)n3)ccc21 | -0.713% (inactive) | 
2 | CCC(=O)N1CC(C)(C)c2cc(-c3csc(NC(=O)c4cc(OC)cc(OC)c4)n3)ccc21 | -2.41% (inactive) | 
3 | Cc1ccc2oc(-c3cccc(NC(=O)c4cc(-n5cnnc5)ccc4Cl)c3)nc2c1 | -1.07% (inactive) | 
4 | COc1ccc(-c2cc(CC(=O)N(C3CCCCC3)C(C)C(=O)NC3CCCC3)no2)cc1OC (configuration not stated) | 3.44% (inactive) | 
5 | CC(C)(Sc1cc(C(C)(C)C)c(O)c(C(C)(C)C)c1)Sc1cc(C(C)(C)C)c(O)c(C(C)(C)C)c1 | -1.71% (inactive) | 
6 | COc1c(NC(=O)C(=O)c2ccc(OCCN3CCOCC3)c3ccccc23)cc(C(C)(C)C)cc1NS(C)(=O)=O | 8% (inactive) | 
7 | COc1cc(OC)cc(C(=O)Nc2nc(-c3ccc4c(c3)CCN4C(=O)CN(C)C)cs2)c1 | 3.12% (inactive) | 
8 | COCC(=O)N1CCc2cc(-c3csc(NC(=O)c4cc(OC)cc(OC)c4)n3)ccc21 | 1.62% (inactive) | 
9 | CC(=O)N1CCc2cc(-c3nc(NC(=O)c4cccc(OC(F)(F)F)c4)sc3C)ccc21 | 0.208% (inactive) | 
10 | C[C@H](C(=O)NC1CCCC1)N(C(=O)Cn1nnc(-c2ccc3c(c2)OCO3)n1)C1CCCCC1 | 0.283% (inactive) | 
11 | CCC(=O)N1CCc2cc(-c3csc(NC(=O)c4cccc(OC)c4)n3)ccc21 | 14.2% (inactive) | 
12 | CCC(=O)N1CCc2cc(-c3csc(NC(=O)c4ccc(F)c(OC)c4)n3)ccc21 | 7.73% (inactive) | 
13 | CCCCCCC1CCC/C1=N\NC(N)=S (configuration not stated) |  | AC50 [2]: > 70 µM (inactive)
14 | C[C@@H]1CN([C@@H](C)CO)C(=O)Cc2cc(NC(=O)Nc3ccc(C(F)(F)F)cc3)ccc2O[C@@H]1CN(C)S(=O)(=O)c1ccc(Cl)cc1 |  | activity change, negative = inhibition ([1]; at 30 µM (top of the series)): 19.1% (inactive)
15 | C[C@@H]1CN([C@H](C)CO)C(=O)c2cc(NC(=O)Cc3cn(C)c4ccccc34)ccc2O[C@H]1CN(C)S(=O)(=O)c1ccc(Cl)cc1 | 5.56% (inactive) | 
16 | CC1CCC/C=C/C2CC(O)CC2C(O)/C=C\C(=O)O1 (configuration not stated) | -6.83% (inactive) | 
17 | COc1cc(OC)cc(C(=O)Nc2nc(-c3ccc4c(c3)CCN4C(=O)OC(C)(C)C)cs2)c1 | 1.78% (inactive) | 
